Measured values from ChEMBL document CHEMBL4513216, “Probing the Open Global Health Chemical Diversity Library for Multistage-Active Starting Points for Next-Generation Antimalarials” (ACS Infect Dis, 2020).

Test: Toxicity liver stage against HepG2, at 10uM
Type: cell-based
Design: test concentration 10 uM, cell line HepG2-A16-CD81EGFP
Settings: human, HepG2-A16-CD81EGFP cells; read-out: INHIBITION
In short: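 Uninfected HepG2-A16-CD81EGFP cells, 3 × 10^3 per well, 1536-well, plated on prespotted compound at 10 μM final, parasite-free screening media added to match infected plates; puromycin 10 μM positive, DMSO 0.5% negative; run in parallel with 48 h PbLuc assay at 37 °C, 5% CO2; viability by CellTiter-Glo luminescence, normalized to controls.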

## Cc1ccccc1N1CCN(C(=O)c2cnc(N(C)C)nc2C)C(C)C1 (stereo not given)
  cytotoxicity at 10 µM: 15.3%

## Cn1cc(C2CCCN2C(=O)CCCOCc2ccccc2)cn1 (stereo not given)
  cytotoxicity at 10 µM: -10.2%

## CCc1nnc2n1CCN(CCC(=O)Nc1cc(C)on1)C2
  cytotoxicity at 10 µM: 4.23%

## O=C(CCc1ccccc1)C1CCCN(Cc2cncn2C2CC2)C1 (stereo not given)
  cytotoxicity at 10 µM: -7.12%

## CC(C)OCCS(=O)(=O)c1ccccc1C#N
  cytotoxicity at 10 µM: 8.24%

## CCn1cc(CNCC(c2ccc(Cl)cc2)n2cccn2)cn1 (stereo not given)
  cytotoxicity at 10 µM: 6.67%

## Cc1ccccc1C(=O)N1CC[C@H](O)[C@@H](N2CCOCC2)CC1
  cytotoxicity at 10 µM: 5.32%

## CCC(=O)N1CCC2(C=C(C(=O)N3CCCC3)c3ccccc32)CC1
  cytotoxicity at 10 µM: -92.8%

## COCCNc1cc(C)nn2cnnc12
  cytotoxicity at 10 µM: -1.63%

## COCCCNC(=O)N1CCN(C(=O)c2nsc3ccccc23)CC1
  cytotoxicity at 10 µM: 12%

## NC(=O)c1cc2c(nc1Oc1ccccc1CN1CCCCC1)CCC2
  cytotoxicity at 10 µM: 3.71%

## Cc1noc(C)c1CCC(=O)N1CCCCC1CNS(C)(=O)=O (stereo not given)
  cytotoxicity at 10 µM: 8.71%

## Cc1cccnc1N1CCN(C(=O)CCc2ccccn2)CC1
  cytotoxicity at 10 µM: -12.1%

## O=C(NCc1cccnc1)[C@@H]1CC[C@@H]2[C@@H](CCN2c2ncc(F)cn2)O1
  cytotoxicity at 10 µM: -44.6%

## Cc1cccc(CCC(=O)N2CCOCC2c2c(C)n[nH]c2C)c1 (stereo not given)
  cytotoxicity at 10 µM: -13.3%

## CCNC(=O)c1ccc(NC2CCOC3(CCCC3)C2)nn1 (stereo not given)
  cytotoxicity at 10 µM: -5%

## O=S(=O)(NCCc1c[nH]c2ccc(F)cc12)C1CCOCC1
  cytotoxicity at 10 µM: 4.13%

## Cc1c(C(=O)O)sc2nc(C(F)(F)F)ccc12
  cytotoxicity at 10 µM: 1.5%

## Cc1nc(C)c(C)c(N2CCC3(CCOC3)C2)n1 (stereo not given)
  cytotoxicity at 10 µM: -1.31%

## COc1ccc(C)cc1C(C)NC(=O)NCCCn1cncn1 (stereo not given)
  cytotoxicity at 10 µM: 2.62%

## COc1ccc(C(N)=O)cc1NCc1noc(-c2ccsc2)n1
  cytotoxicity at 10 µM: 3.33%

## CC(C(=O)NCCN1CCCCC1)n1cncn1 (stereo not given)
  cytotoxicity at 10 µM: -3.37%

## CC(C)CN(Cc1ccccn1)Cc1ccccc1C(=O)O
  cytotoxicity at 10 µM: 2.51%

## Cc1oc(-c2nc(C#N)c(N(C)C)o2)cc1S(=O)(=O)N1CCCCCC1
  cytotoxicity at 10 µM: -13.9%

## Cc1nn(C)cc1-c1cc(C(F)F)nc(NC2CCCCC2)n1
  cytotoxicity at 10 µM: 1.84%

## CCOCCn1c(=O)[nH]c2cc(C(=O)N(C)Cc3nc(C)cs3)ccc21
  cytotoxicity at 10 µM: -10.6%

## Cc1[nH]ncc1CCCNC(=O)Nc1ccc(F)cc1
  cytotoxicity at 10 µM: 3.91%

## CS(=O)(=O)c1ccc(CNCC2CCN(CCO)CC2)cc1
  cytotoxicity at 10 µM: -18.8%

## CCc1nc(CN2CC[C@@](O)(CCOC)[C@H](C)C2)cs1
  cytotoxicity at 10 µM: 10%

## CC1Cc2ccccc2N1C(=O)Cn1nc(-c2cccs2)cc(N)c1=O (stereo not given)
  cytotoxicity at 10 µM: -10.6%

## CCOC1CCN(CCc2nc(-c3cccc(Cl)c3)no2)CC1
  cytotoxicity at 10 µM: -0.139%

## N#Cc1ccccc1C(=O)N1C[C@@H]2CC[C@H]1CN(c1ncccn1)C2
  cytotoxicity at 10 µM: 2.43%

## CC(C)n1cnnc1C1CCCN(S(=O)(=O)c2c[nH]cn2)C1 (stereo not given)
  cytotoxicity at 10 µM: -6.6%

## CN(Cc1nc(N)nc(N(C)C)n1)Cc1cccc2ccccc12
  cytotoxicity at 10 µM: 0.554%

## COc1cccc(OC)c1C(=O)N1CCN(c2ccccc2F)CC1
  cytotoxicity at 10 µM: -5.22%

## Cc1cc2n(n1)CC(CNCc1cnn(-c3ccccc3)c1)CN2 (stereo not given)
  cytotoxicity at 10 µM: -9.01%

## O=C(c1cccnc1)N1CCN2C[C@H](Oc3cncnc3)C[C@H]2C1
  cytotoxicity at 10 µM: 8.1%

## CC(C)CCN1CCC2(CC1)CN(C(=O)c1cnccn1)CCO2
  cytotoxicity at 10 µM: -12.6%

## COc1ccc(C)cc1CN1CCOC(Cn2nc(C)nc2C)C1 (stereo not given)
  cytotoxicity at 10 µM: -2.47%

## CC(C)c1nccn1CCCNC(=O)c1ccc(-c2cncnc2)nc1
  cytotoxicity at 10 µM: 16.1%

## CC(C)Oc1ccc(CNC(=O)CN(C)S(C)(=O)=O)cc1F
  cytotoxicity at 10 µM: -3.1%

## COCc1noc(-c2ccc(N(C)Cc3ccc(C)o3)nc2)n1
  cytotoxicity at 10 µM: -3.7%

## Cc1cc2n(n1)CC(CNCc1ccc(Oc3ccccc3)nc1)CN2 (stereo not given)
  cytotoxicity at 10 µM: -10.1%

## CC(=O)Nc1ccc(-c2ccccc2CCN)cc1
  cytotoxicity at 10 µM: 3.61%

## O=c1[nH]c(-c2ccc(Cl)cc2)nc2c1CCNC2
  cytotoxicity at 10 µM: 4.42%

## Cc1nn(C)c(N2CCOCC2)c1CNCc1ccc(N(C)C)nc1
  cytotoxicity at 10 µM: -14.4%

## CN1CCC(NCC2(O)CCCN(Cc3ccccc3F)C2=O)CC1 (stereo not given)
  cytotoxicity at 10 µM: -12.2%

## CC1CCC(n2cc3nc(N)[nH]cc-3c2=O)CC1 (stereo not given)
  cytotoxicity at 10 µM: -0.0237%

## COc1cccc(CN2C[C@@H](F)[C@@H](OCc3nc4cnccc4[nH]3)C2)c1
  cytotoxicity at 10 µM: -1.72%

## O=C(NCC(F)(F)C(F)F)c1cccnc1
  cytotoxicity at 10 µM: 15.4%

## COc1cc(C(=O)N2CCCC(n3cncn3)C2)ccc1C (stereo not given)
  cytotoxicity at 10 µM: -3.86%

## CN1CCC(Cc2cnc3ccccc3c2)C1 (stereo not given)
  cytotoxicity at 10 µM: 1.42%

## COc1ccc(-c2nnsc2C(=O)N2CCSCC2)cc1
  cytotoxicity at 10 µM: -1.17%

## COc1ccc(CNc2c(N3CCN(C)CC3)c(=O)c2=O)cc1
  cytotoxicity at 10 µM: 2.4%

## COCc1cccc(NC(=O)NCc2ncc(C)c(OC)c2C)c1
  cytotoxicity at 10 µM: -1.21%
